Source: the RNAGym collection of RNA variant scans (doi:10.1038/nmeth.2970)

B1: NELF-E aptamer (parent)
chain: CCCAACGACUGCCGAGCGAGAUUACGCUUGAGCGCCCCACUGAGGAUGCCCACGGGCGAUUGGGGCACGG

Variants of: B1
Assay: HiTS-RAP
Settings: with NELF-E (Drosophila)
Outline: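 Aptamer DNA templates carrying a T7 promoter and ter site were sequenced on an Illumina GAIIx flowcell, then transcribed in situ by T7 RNA polymerase and halted by GST-Tus (30 minutes, 37°C). Clusters were imaged after 30-minute room-temperature equilibration with NELF-E-mOrange at 0.064 to 1000 nM in HEPES binding buffer, and only the first binding curve was used. Intensities were normalised to sequencing intensity and averaged per sequence. Kd came from weighted Hill fits, keeping fits with variance below 1,000,000.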

Variant | Kd [nM]
CCCAACGACUGCCGAUCGAGAUUACGCUUGAGCGCCCCACUGAGGAUGCCCACGGGCGAUUGAGGCACGG [G16U G63A] | 15.2
CCCAACGACUGCCGAUCGAGAUUACGCUUGAGCGCCCCACUGAGGAUGCCCACGGGCGAUUGGAGCACGG [G16U G64A] | 7.51
CCCAACGACUGCCGAUCGAGAUUACGCUUGAGCGCCCCACUGAGGAUGCCCACGGGCGAUUGGGUCACGG [G16U G65U] | 7.8
CCCAACGACUGCCGAUCGAGAGUACGCUUGAGCGCCCCACUGAGGAUGCCCACGGGCGAUUGGGGCACGG [G16U U22G] | 6.64
CCCAACGACUGCCGAUCGAGAUGACGCUUGAGCGCCCCACUGAGGAUGCCCACGGGCGAUUGGGGCACGG [G16U U23G] | 5.85
CCCAACGACUGCCGAUCGAGAUUACGCGUGAGCGCCCCACUGAGGAUGCCCACGGGCGAUUGGGGCACGG [G16U U28G] | 6.45
CCCAACGACUGCCGAUCGAGAUUACGCUCGAGCGCCCCACUGAGGAUGCCCACGGGCGAUUGGGGCACGG [G16U U29C] | 6.55
CCCAACGACUGCCGAUCGAGAUUACGCUGGAGCGCCCCACUGAGGAUGCCCACGGGCGAUUGGGGCACGG [G16U U29G] | 6.38
CCCAACGACUGCCGAUCGAGAUUACGCUUGAGCGCCCCACCGAGGAUGCCCACGGGCGAUUGGGGCACGG [G16U U41C] | 76.2
CCCAACGACUGCCGAUCGAGAUUACGCUUGAGCGCCCCACGGAGGAUGCCCACGGGCGAUUGGGGCACGG [G16U U41G] | 6.39
CCCAACGACUGCCGAUCGAGAUUACGCUUGAGCGCCCCACUGAGGAUGCCCACGGGCGAUAGGGGCACGG [G16U U61A] | 33.3
CCCAACGACUGCCGAUCGAGAUUACGCUUGAGCGCCCCACUGAGGAUGCCCACGGGCGAUCGGGGCACGG [G16U U61C] | 77.5
CCCAACGACUGCCGAGAGAGAUUACGCUUGAGCGCCCCACUGAGGAUGCCCACGGGCGAUUGGGGCACGG [C17A] | 4.3
CCCAACGACUGCCGAGAGAGAUGACGCUUGAGCGCCCCACUGAGGAUGCCCACGGGCGAUUGGGGCACGG [C17A U23G] | 5.06
CCCAACGACUGCCGAGGGAGAUUACGCUUGAGCGCCCCACUGAGGAUGCCCACGGGCGAUUGGGGCACGG [C17G] | 5.02
CCCAACGACUGCCGAGGGGGAUUACGCUUGAGCGCCCCACUGAGGAUGCCCACGGGCGAUUGGGGCACGG [C17G A19G] | 5.02
CCCAACGACUGCCGAGGGUGAUUACGCUUGAGCGCCCCACUGAGGAUGCCCACGGGCGAUUGGGGCACGG [C17G A19U] | 7.26
CCCAACGACUGCCGAGGGAGGUUACGCUUGAGCGCCCCACUGAGGAUGCCCACGGGCGAUUGGGGCACGG [C17G A21G] | 6.68
CCCAACGACUGCCGAGGGAGAUUGCGCUUGAGCGCCCCACUGAGGAUGCCCACGGGCGAUUGGGGCACGG [C17G A24G] | 5.52
CCCAACGACUGCCGAGGGAGAUUACGCUUGGGCGCCCCACUGAGGAUGCCCACGGGCGAUUGGGGCACGG [C17G A31G] | 5.92
CCCAACGACUGCCGAGGGAGAUUACGCUUGAGCGCCCCGCUGAGGAUGCCCACGGGCGAUUGGGGCACGG [C17G A39G] | 8.44
CCCAACGACUGCCGAGGGAGAUUACGCUUGAGCGCCCCACUGGGGAUGCCCACGGGCGAUUGGGGCACGG [C17G A43G] | 9.66
CCCAACGACUGCCGAGGGAGAUUACGCUUGAGCGCCCCACUGAGGAUGCCCACGGGCGAUUGGGGCGCGG [C17G A67G] | 5.71
CCCAACGACUGCCGAGGGAGAUUAGGCUUGAGCGCCCCACUGAGGAUGCCCACGGGCGAUUGGGGCACGG [C17G C25G] | 4.76
CCCAACGACUGCCGAGGGAGAUUAUGCUUGAGCGCCCCACUGAGGAUGCCCACGGGCGAUUGGGGCACGG [C17G C25U] | 5.39
CCCAACGACUGCCGAGGGAGAUUACGCUUGAGUGCCCCACUGAGGAUGCCCACGGGCGAUUGGGGCACGG [C17G C33U] | 5.64

Variant | Kd [nM]
CCCAACGACUGCCGAGGGAGAUUACGCUUGAGCGCUCCACUGAGGAUGCCCACGGGCGAUUGGGGCACGG [C17G C36U] | 9.05
CCCAACGACUGCCGAGGGAGAUUACGCUUGAGCGCCCUACUGAGGAUGCCCACGGGCGAUUGGGGCACGG [C17G C38U] | 7.29
CCCAACGACUGCCGAGGGAGAUUACGCUUGAGCGCCCCAGUGAGGAUGCCCACGGGCGAUUGGGGCACGG [C17G C40G] | 5.54
CCCAACGACUGCCGAGGGAGAUUACGCUUGAGCGCCCCACUGAGGAUGCUCACGGGCGAUUGGGGCACGG [C17G C50U] | 15.9
CCCAACGACUGCCGAGGGAGAUUACGCUUGAGCGCCCCACUGAGGAUGCCCACGGGUGAUUGGGGCACGG [C17G C57U] | 5.45
CCCAACGACUGCCGAGGAAGAUUACGCUUGAGCGCCCCACUGAGGAUGCCCACGGGCGAUUGGGGCACGG [C17G G18A] | 6.63
CCCAACGACUGCCGAGGCAGAUUACGCUUGAGCGCCCCACUGAGGAUGCCCACGGGCGAUUGGGGCACGG [C17G G18C] | 6.41
CCCAACGACUGCCGAGGUAGAUUACGCUUGAGCGCCCCACUGAGGAUGCCCACGGGCGAUUGGGGCACGG [C17G G18U] | 6.33
CCCAACGACUGCCGAGGGAAAUUACGCUUGAGCGCCCCACUGAGGAUGCCCACGGGCGAUUGGGGCACGG [C17G G20A] | 5.92
CCCAACGACUGCCGAGGGAUAUUACGCUUGAGCGCCCCACUGAGGAUGCCCACGGGCGAUUGGGGCACGG [C17G G20U] | 6.58
CCCAACGACUGCCGAGGGAGAUUACACUUGAGCGCCCCACUGAGGAUGCCCACGGGCGAUUGGGGCACGG [C17G G26A] | 5.44
CCCAACGACUGCCGAGGGAGAUUACGCUUAAGCGCCCCACUGAGGAUGCCCACGGGCGAUUGGGGCACGG [C17G G30A] | 3.42
CCCAACGACUGCCGAGGGAGAUUACGCUUGAGCACCCCACUGAGGAUGCCCACGGGCGAUUGGGGCACGG [C17G G34A] | 8.48
CCCAACGACUGCCGAGGGAGAUUACGCUUGAGCGCCCCACUGAGGAUGCCCACGAGCGAUUGGGGCACGG [C17G G55A] | 7.03
CCCAACGACUGCCGAGGGAGAUUACGCUUGAGCGCCCCACUGAGGAUGCCCACGUGCGAUUGGGGCACGG [C17G G55U] | 7.51
CCCAACGACUGCCGAGGGAGAUUACGCUUGAGCGCCCCACUGAGGAUGCCCACGGGCGAUUAGGGCACGG [C17G G62A] | 28.8
CCCAACGACUGCCGAGGGAGAUUACGCUUGAGCGCCCCACUGAGGAUGCCCACGGGCGAUUGUGGCACGG [C17G G63U] | 10.3
CCCAACGACUGCCGAGGGAGAUUACGCUUGAGCGCCCCACUGAGGAUGCCCACGGGCGAUUGGAGCACGG [C17G G64A] | 6.78
CCCAACGACUGCCGAGGGAGAUUACGCUUGAGCGCCCCACUGAGGAUGCCCACGGGCGAUUGGGUCACGG [C17G G65U] | 7.17
CCCAACGACUGCCGAGGGAGACUACGCUUGAGCGCCCCACUGAGGAUGCCCACGGGCGAUUGGGGCACGG [C17G U22C] | 5.02
CCCAACGACUGCCGAGGGAGAGUACGCUUGAGCGCCCCACUGAGGAUGCCCACGGGCGAUUGGGGCACGG [C17G U22G] | 4.82
CCCAACGACUGCCGAGGGAGAUGACGCUUGAGCGCCCCACUGAGGAUGCCCACGGGCGAUUGGGGCACGG [C17G U23G] | 5.45
CCCAACGACUGCCGAGGGAGAUUACGCCUGAGCGCCCCACUGAGGAUGCCCACGGGCGAUUGGGGCACGG [C17G U28C] | 8.7
CCCAACGACUGCCGAGGGAGAUUACGCGUGAGCGCCCCACUGAGGAUGCCCACGGGCGAUUGGGGCACGG [C17G U28G] | 6.4
CCCAACGACUGCCGAGGGAGAUUACGCUCGAGCGCCCCACUGAGGAUGCCCACGGGCGAUUGGGGCACGG [C17G U29C] | 4.96
CCCAACGACUGCCGAGGGAGAUUACGCUGGAGCGCCCCACUGAGGAUGCCCACGGGCGAUUGGGGCACGG [C17G U29G] | 4.86

Variant | Kd [nM]
CCCAACGACUGCCGAGGGAGAUUACGCUUGAGCGCCCCACGGAGGAUGCCCACGGGCGAUUGGGGCACGG [C17G U41G] | 4.85
CCCAACGACUGCCGAGGGAGAUUACGCUUGAGCGCCCCACUGAGGAGGCCCACGGGCGAUUGGGGCACGG [C17G U47G] | 4.63
CCCAACGACUGCCGAGUGAGAUUACGCUUGAGCGCCCCACUGAGGAUGCCCACGGGCGAUUGGGGCACGG [C17U] | 4.56
CCCAACGACUGCCGAGUGGGAUUACGCUUGAGCGCCCCACUGAGGAUGCCCACGGGCGAUUGGGGCACGG [C17U A19G] | 7.29
CCCAACGACUGCCGAGUGAGAUUGCGCUUGAGCGCCCCACUGAGGAUGCCCACGGGCGAUUGGGGCACGG [C17U A24G] | 5.54
CCCAACGACUGCCGAGUGAGAUUACGCUUGGGCGCCCCACUGAGGAUGCCCACGGGCGAUUGGGGCACGG [C17U A31G] | 5.15
CCCAACGACUGCCGAGUGAGAUUACGCUUGAGCGCCCCACUGGGGAUGCCCACGGGCGAUUGGGGCACGG [C17U A43G] | 20.5
CCCAACGACUGCCGAGUGAGAUUACGCUUGAGCACCCCACUGAGGAUGCCCACGGGCGAUUGGGGCACGG [C17U G34A] | 5.49
CCCAACGACUGCCGAGUGAGAUUACGCUUGAGCGCCCCACUGAGGAUGCCCACAGGCGAUUGGGGCACGG [C17U G54A] | 11.6
CCCAACGACUGCCGAGUGAGAUUACGCUUGAGCGCCCCACUGAGGAUGCCCACGGGCGAUUGGAGCACGG [C17U G64A] | 11.1
CCCAACGACUGCCGAGUGAGAGUACGCUUGAGCGCCCCACUGAGGAUGCCCACGGGCGAUUGGGGCACGG [C17U U22G] | 4.67
CCCAACGACUGCCGAGUGAGAUGACGCUUGAGCGCCCCACUGAGGAUGCCCACGGGCGAUUGGGGCACGG [C17U U23G] | 4.95
CCCAACGACUGCCGAGUGAGAUUACGCUGGAGCGCCCCACUGAGGAUGCCCACGGGCGAUUGGGGCACGG [C17U U29G] | 5.35
CCCAACGACUGCCGAGUGAGAUUACGCUUGAGCGCCCCACGGAGGAUGCCCACGGGCGAUUGGGGCACGG [C17U U41G] | 5.63
CCCAACGACUGCCGAGCAAGAUUACGCUUGAGCGCCCCACUGAGGAUGCCCACGGGCGAUUGGGGCACGG [G18A] | 4.61
CCCAACGACUGCCGAGCACGAUUACGCUUGAGCGCCCCACUGAGGAUGCCCACGGGCGAUUGGGGCACGG [G18A A19C] | 6.3
CCCAACGACUGCCGAGCAGGAUUACGCUUGAGCGCCCCACUGAGGAUGCCCACGGGCGAUUGGGGCACGG [G18A A19G] | 5.36
CCCAACGACUGCCGAGCAAGAUUGCGCUUGAGCGCCCCACUGAGGAUGCCCACGGGCGAUUGGGGCACGG [G18A A24G] | 5.85
CCCAACGACUGCCGAGCAAUAUUACGCUUGAGCGCCCCACUGAGGAUGCCCACGGGCGAUUGGGGCACGG [G18A G20U] | 8.6
CCCAACGACUGCCGAGCAAGAUUACACUUGAGCGCCCCACUGAGGAUGCCCACGGGCGAUUGGGGCACGG [G18A G26A] | 6.84
CCCAACGACUGCCGAGCAAGAGUACGCUUGAGCGCCCCACUGAGGAUGCCCACGGGCGAUUGGGGCACGG [G18A U22G] | 6
CCCAACGACUGCCGAGCAAGAUGACGCUUGAGCGCCCCACUGAGGAUGCCCACGGGCGAUUGGGGCACGG [G18A U23G] | 4.95
CCCAACGACUGCCGAGCAAGAUUACGCUGGAGCGCCCCACUGAGGAUGCCCACGGGCGAUUGGGGCACGG [G18A U29G] | 5.68
CCCAACGACUGCCGAGCAAGAUUACGCUUGAGCGCCCCACGGAGGAUGCCCACGGGCGAUUGGGGCACGG [G18A U41G] | 4.87
CCCAACGACUGCCGAGCCAGAUUACGCUUGAGCGCCCCACUGAGGAUGCCCACGGGCGAUUGGGGCACGG [G18C] | 6.13
